Reference: ChEMBL document CHEMBL3797173, “Synthesis, anticancer activity, and SAR analyses of compounds containing the 5:7-fused 4,6,8-triaminoimidazo[4,5-e][1,3]diazepine ring system” (Bioorg Med Chem, 2016)

Legend:
[1] = system: MCF7; test: Anticancer activity against human MCF7 cells incubated for 72 hrs by WST1 assay; format: functional, cell-based
In short: (§1)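 Cells (0.5–1.7x10³ per well) seeded in RPMI + 10% FBS the day before dosing. Endpoint: WST-1 reagent added, 4 h further incubation at 37 °C, 5% CO₂, then absorbance read at 450–690 nm. IC50 derived from these readouts.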

[2] = system: MDA-MB-231; test: Anticancer activity against human MDA-MB-231 cells incubated for 72 hrs by WST1 assay; format: functional, cell-based; in short: as §1
[3] = Anticancer activity against human PC3 cells incubated for 72 hrs by WST1 assay; format: functional, cell-based, PC-3; in short: as §1
[4] = Anticancer activity against human H460 cells incubated for 72 hrs by WST1 assay; format: functional, cell-based, NCI-H460; in short: as §1
[5] = Anticancer activity against human OVCAR3 cells incubated for 72 hrs by WST1 assay; format: functional, cell-based, OVCAR-3; in short: as §1
[6] = system: A549; test: Anticancer activity against human A549 cells incubated for 72 hrs by WST1 assay; format: functional, cell-based; in short: as §1
[7] = Homo sapiens, MCF7, 72 h, read-out: IC50
[8] = Homo sapiens, MDA-MB-231, 72 h, read-out: IC50
[9] = Homo sapiens, PC-3, 72 h, read-out: IC50
[10] = Homo sapiens, NCI-H460, 72 h, read-out: IC50
[11] = Homo sapiens, OVCAR-3, 72 h, read-out: IC50
[12] = Homo sapiens, A549, 72 h, read-out: IC50

For `CCCCCCCCCCCCCC/N=c1\nc(N)c2ncn(Cc3ccccc3)c2c(N)n1`, the IC50 [1, 7] was 4.1 µM, the IC50 [2, 8] was 5.85 µM and the IC50 [3, 9] was 4.2 µM. The IC50 [4, 10] was 6.75 µM, the IC50 [5, 11] was 5.5 µM and the IC50 [6, 12] was 4.25 µM.

For `CC/N=c1\nc(N)c2nc[nH]c2c(N)n1`, the IC50 [1, 7] was > 100 µM, the IC50 ([2]; mda-mb-231) was “Not Active” and the IC50 [3, 9] was > 100 µM. For the same compound, the IC50 [4, 10] was 22 µM, the IC50 ([5]; ovcar-3) was “Not Active” and the IC50 [6, 12] was 38 µM.

`CCCCCCCC/N=c1\nc(N)c2ncn(Cc3ccccc3)c2c(N)n1` gave an IC50 [1, 7] of 4.55 µM, an IC50 [2, 8] of 4.75 µM and an IC50 [3, 9] of 5.93 µM. For the same compound, the IC50 [4, 10] was 7.45 µM, the IC50 [5, 11] was 4.98 µM and the IC50 [6, 12] was 3.83 µM.

`CCCCCCCC/N=c1\nc(N)c2ncn(Cc3ccc(OC)cc3)c2c(N)n1` gave an IC50 [1, 7] of 3.8 µM, an IC50 [2, 8] of 2.55 µM and an IC50 [3, 9] of 5.9 µM. The IC50 [4, 10] was 4.2 µM, the IC50 [5, 11] was 3.75 µM and the IC50 [6, 12] was 5.7 µM.

Compound `CCCCCCCCCCCCCCCCCC/N=c1\nc(N)c2ncn(Cc3ccccc3)c2c(N)n1` has an IC50 [1, 7] of 8.3 µM, an IC50 [2, 8] of 5.4 µM and an IC50 [3, 9] of 5.45 µM. It also gave an IC50 [4, 10] of 5.4 µM, an IC50 [5, 11] of 4.95 µM and an IC50 [6, 12] of 5.3 µM.

In the case of `Nc1n/c(=N\CCCCc2ccccc2)nc(N)c2c1ncn2Cc1ccccc1`, the IC50 [1, 7] is reported as 8.8 µM, the IC50 [2, 8] is reported as 16.6 µM and the IC50 [3, 9] is reported as > 75 µM. It also gave an IC50 [4, 10] of 18.8 µM, an IC50 [5, 11] of 37.3 µM and an IC50 [6, 12] of 15.3 µM.

`CCCCCCCCCCCCCCCCCC/N=c1\nc(N)c2nc[nH]c2c(N)n1` gave an IC50 [1, 7] of 3.53 µM, an IC50 [2, 8] of 1.43 µM and an IC50 [3, 9] of 2.61 µM. It also gave an IC50 [4, 10] of 1.75 µM, an IC50 [5, 11] of 3.1 µM and an IC50 [6, 12] of 1.85 µM.

Work on `CCCCCCCCCC/N=c1\nc(N)c2ncn(Cc3ccccc3)c2c(N)n1` yielded an IC50 [1, 7] of 1.4 µM, an IC50 [2, 8] of 2.05 µM and an IC50 [3, 9] of 5.15 µM. The IC50 [4, 10] was 3.2 µM, the IC50 [5, 11] was 3.95 µM and the IC50 [6, 12] was 1.8 µM.

`CCCCCCCC/N=c1\nc(N)c2ncn(Cc3ccc(F)cc3)c2c(N)n1` showed an IC50 [1, 7] of 3 µM, an IC50 [2, 8] of 3.6 µM and an IC50 [3, 9] of 3.8 µM. It also gave an IC50 [4, 10] of 4.7 µM, an IC50 [5, 11] of 4.3 µM and an IC50 [6, 12] of 5.9 µM.

In the case of `Nc1n/c(=N\CCc2ccccc2)nc(N)c2c1ncn2Cc1ccccc1`, the IC50 [1, 7] is reported as 10.4 µM, the IC50 [2, 8] is reported as 17.9 µM and the IC50 [3, 9] is reported as 13.1 µM. It also gave an IC50 [4, 10] of 36.6 µM, an IC50 [5, 11] of 31.7 µM and an IC50 [6, 12] of 20.4 µM.

For `CCCCCCCC/N=c1\nc(N)c2nc[nH]c2c(N)n1`, the IC50 ([1]; mcf7) was “Not Active”, the IC50 ([2]; mda-mb-231) was “Not Active” and the IC50 ([3]; pc-3) was “Not Active”. The IC50 ([4]; nci-h460) was “Not Active”, the IC50 ([5]; ovcar-3) was “Not Active” and the IC50 ([6]; a549) was “Not Active”.
